aDG glyco up – increases alpha dystroglycan glycosylation; activation, % at 10 µM; Pro5-aDG cells, alpha-DG glycosylation AlphaScreen (IIH6); 0% Pro5, 100% B10-LARGE cell signal; 360,000 compounds, 0.22% hits;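 active means activation of at least 8% versus controls, or a plate z-score of at least 8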;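 further: Pro5 are CHO cells carrying HIG-tagged alpha-DG that lacks glycosylation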
MsrA inh – inhibits bovine methionine sulfoxide reductase A; inhibition, % at 15.5 µM; 360,000 compounds, 0.75% hits; purified bovine MsrA, absorbance read-out; in the data active means inhibition above about 4.5%;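 further: 0% = vehicle wells with enzyme and 100% = reference inhibitor wells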
UCH37 DUB inh – inhibitors of human deubiquitinating enzyme UCH37. 330,000 compounds, 0.33% hits. purified proteasome/UCH37, Ub-AMC cleavage fluorescence. Q9Y5K5. inhibition, % (concentration not given with the values). AID 588478;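 active means mean inhibition over replicate wells above about 20%, limit read from the data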;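 further: 0% = compound-free wells with enzyme and 100% = wells lacking proteasome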
Target sequence (Q9Y5K5 whole entry, looked up): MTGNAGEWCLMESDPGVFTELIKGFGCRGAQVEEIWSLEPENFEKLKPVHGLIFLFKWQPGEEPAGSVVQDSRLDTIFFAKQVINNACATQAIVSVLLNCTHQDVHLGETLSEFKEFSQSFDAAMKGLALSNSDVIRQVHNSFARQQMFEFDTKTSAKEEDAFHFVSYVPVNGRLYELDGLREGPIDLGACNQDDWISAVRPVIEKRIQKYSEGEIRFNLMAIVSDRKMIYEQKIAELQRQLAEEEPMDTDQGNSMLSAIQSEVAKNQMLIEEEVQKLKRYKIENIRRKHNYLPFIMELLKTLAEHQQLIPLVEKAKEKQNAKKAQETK
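assay system = human UCH37 enzyme supplied as purified proteasome complex | amount = proteasome at 0.15 nM in the dispensed enzyme solution | schedule = 30 min compound-proteasome preincubation then 25 min substrate reaction, room temperature | measured by = fluorescence, ex 355 nm, em 460 nm | benchmarks = no-proteasome wells (full inhibition) and compound-free wells (no inhibition)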
Vif imaging – inhibitors of HIV Vif; 340,000 compounds, 0.35% hits; AID 602346; inhibition, % at 7.49 µM; HEK293T cells, Vif self-association by quenched fluorescence, imaging, 24 h; in the data active means inhibition above about 50%, passing the limit was not always enough; inconclusive means no clear call, values can overlap the other calls; inactive means below about 31%
bovine MsrA act – activates bovine MsrA enzyme | purified bovine MsrA, absorbance read-out | activation, % at 10.6 µM | 360,000 compounds, 0.3% hits | AID 602163; in the data active means activation above about 7.5%;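 further: 0% = vehicle and 100% = reference activator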
Glyco luc inh – N-linked glycosylation inhibition. D54 ERlucT glycosylation luciferase reporter, 24 h; percent of 100 nM tunicamycin response. reporter increase, % at 12.5 µM. 360,000 compounds, 0.23% hits. AID 588692;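 active means mean luciferase reporter signal, scaled so untreated is 0 and the glycosylation-blocking control 100, at or above a set limit in every replicate; inconclusive means mean reaches the limit but not every replicate does; inactive means mean below the limit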;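 further: luciferase carries N-glycosylation sites so blocking glycosylation raises the light; 0% = median of neutral control wells and 100% = median of 100 nM tunicamycin wells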
The depositor's hits bear a star; ? = inconclusive; nt = not tested or not shown; + = active, no number; ! = a repeat was not active. Most compounds without a hit are left out; they make up all but 1.9% or so of the library.

SMILES	aDG glyco up	MsrA inh	UCH37 DUB inh	Vif imaging	bovine MsrA act	Glyco luc inh
O=C1Nc2ccccc2S/C1=C/Nc1cccc(Cl)c1	0	1	1	123*	0	-3
CCN1CC=C2C(C1)C(c1ccc(Cl)s1)C(C#N)=C(N)C2(C#N)C#N (stereo unspecified)	0	1	-3	87*	0	-3
O=C1c2ccccc2C(=O)c2c(NCCCN(CCO)CCO)cccc21	1	1	4	-8	-4	116*
O=C1CSC(=S)N1N=C/C=C/c1ccccc1	nt	nt	12	nt	nt	nt
CCCCOc1cccc2c(=O)n(CC(=O)Nc3ccc4c(c3)OCCO4)ccc12	0	-1	nt	73*	-6	1
Cc1ccc(-n2nc(C)c(NC(=O)CCl)c2C)cc1C	1	0	2	-1	-3	48*
CCC(=NNC(=O)CSCc1ccccc1Cl)c1ccc2c(c1)OCCO2	nt	nt	3	nt	nt	nt
Cc1ccc(C)c(S(=O)(=O)NN=Cc2ccc(N(C)C)cc2)c1	nt	nt	8	nt	nt	nt
O=C1CC(c2ccccc2)CC(O)=C1C=Nc1ccc(Cl)cc1 (stereo unspecified)	0	0	0	27	-4	4
COc1ccccc1NC1=C(N2CCCCC2)C(=O)c2ccccc2C1=O	2	nt	52*	1	2	-17
COc1cc(C(=O)OCn2nnc3ccccc3c2=O)cc(OC)c1OC	0	-1	1	8	-10	4
COc1cc(C(=O)N/N=C/c2ccc3c(c2)c2ccccc2n3C)ccc1O	0	2	nt	2	-4	34*
CCN(c1ccc(C)cc1)S(=O)(=O)c1nnc(NC(=O)c2ccco2)s1	0	4	7	1	-2	0
Brc1ccccc1-n1nnc(-c2nccs2)n1	0	-1	25*	-1	-8	-4
O=[N+]([O-])c1cc(S(=O)(=O)Nc2ccc(Cl)cc2)ccc1N/N=C/c1ccncc1	0	1	nt	67*	-5	-12
Cc1cccc(NN=C(C=NN)C(=O)c2ccc(Br)cc2)c1	nt	nt	4	nt	nt	nt
Cc1ccc(NC(=O)CSCC(=O)N2CCN(C(=O)c3ccco3)CC2)cc1	0	0	2	3	-1	0
CCc1ccc(OCC(=O)NN=C(C)c2ccc3c(c2)OCCO3)cc1	nt	nt	4	nt	nt	nt
CCOC(=O)C1=C(C)NC(=O)NC1	0	0	3	74*	-2	2
Cc1ccc(/C(O)=C2/C(=O)C(=O)N(CCN3CCOCC3)C2c2cccs2)cc1 (stereo unspecified)	0	1	24*	-1	-1	0
CC(C)(C)NC(=O)CN(Cc1ccc(F)cc1)C(=O)Cn1nnc(-c2ccc(F)cc2)n1	0	1	8	58*	-1	-2
CCOC(=O)C(C)C(C)=NNC(N)=S (stereo unspecified)	nt	nt	3	nt	nt	nt
COc1ccccc1/C=C/C=N/NC(=O)c1ccccn1	0	4.6*	nt	-2	-6	-6
COc1ccc(/C=N/N=C/c2ccc(OC)c(O)c2)cc1O	0	7.1*	nt	2	-5	0
N#Cc1ccc(-c2cccnc2)nc1SCC(=O)c1ccccc1	0	1	-1	173*	-4	-8
SMILES	aDG glyco up	MsrA inh	UCH37 DUB inh	Vif imaging	bovine MsrA act	Glyco luc inh
CN1C(=O)/C(=C2/C=Cc3ccccc3N2CCCS(=O)(=O)O)SC1=S	0	1	24*	1	-6	-2
CC(=NOC(=O)c1c(F)cccc1F)c1nccs1	nt	nt	2	nt	nt	nt
COc1cc(-c2coc3c(C(=O)NCc4ccc(N(C)C)cc4)cccc23)ccc1O	0	0	nt	-1	0	2
CCC(/C=C1\Sc2ccc(OC)cc2N1CC)=C\c1sc2ccc(OC)cc2[n+]1CCCS(=O)(=O)[O-]	0	1	9	0	-1	-4
NC(=O)c1nsc(C(=O)N(Cc2cccnc2)C(C(=O)NCc2ccc(F)cc2)c2ccc(O)cc2)c1N (stereo unspecified)	0	2	-49	51*	-4	1
CC(=O)Nc1cccc(-c2ccnc3c2CC(C)(C(=O)NCCC(F)(F)F)O3)c1 (stereo unspecified)	0	-1	nt	-7	0	25*
CC(=NO)C(=O)NCCCn1ccnc1	nt	nt	1	nt	nt	nt
CC(C)CC(NC(=O)c1ccc(Cl)cc1)C(=O)OCC(=O)c1ccc2c(c1)NC(=O)CO2 (stereo unspecified)	-1	0	5	11	0	60*
C/C(=N/NC(=O)c1cccs1)c1ccc(NC(=O)COc2ccc(Cl)cc2Cl)cc1	0	1	nt	?	-10	40*
O=C(CSc1nc2ncccc2[nH]1)c1ccc(F)cc1	1	-1	1	6	-12	0
O=[N+]([O-])c1ccc(NN=Cc2sc(N3CCOCC3)nc2-c2ccccc2)c(S(=O)(=O)Nc2ccccc2Cl)c1	nt	nt	13	nt	nt	nt
O=c1[nH]c(=O)n(C2OC(CO)C(O)C(O)C2O)cc1F (stereo unspecified)	nt	0	nt	nt	nt	nt
CC(=NNc1ccc(F)cc1F)c1ccc(N2CCOCC2)cc1	nt	nt	5	nt	nt	nt
CCN1CC=C2C(C#N)=C(N)C(C#N)(C#N)[C@H](c3cccc(OC)c3OC)[C@H]2C1	0	2	-58	3	-5	5
CCN(CC)c1ccc(C(=O)O)cc1	0	-1	1	1	-4	1
Cc1ccc(NC2=C(N3CCCCC3)C(=O)c3ccccc3C2=O)cc1	1	1	23*	-1	-5	2
CC(NC(=O)C12CC3CC(CC(C3)C1)C2)C(=O)NN=CC1=C(N2CCOCC2)/C(=C\c2ccccc2)CC1 (stereo unspecified)	nt	nt	0	nt	nt	nt
O=C(NN=Cc1cccnc1)c1cccc(S(=O)(=O)N2CCCC2)c1	nt	nt	4	nt	nt	nt
CC(C)n1c(/C=C/[C@H](O)C[C@H](O)CC(=O)O)c(-c2ccc(F)cc2)c2ccccc21	0	nt	1	-3	-2	104*
CCCCCCCCCC(=NO)c1ccccn1	nt	nt	2	nt	nt	nt
Cc1cc(C)n2[nH]c(=O)c(N=Nc3ccc(S(N)(=O)=O)cc3)c2n1	0	0	25*	-5	-8	1
COc1ccc([C@H]2CC(=O)C=C(c3cc4ccccc4s3)C2)cc1	0	0	-3	51*	-2	3
COC(=O)c1ccc(NC(=O)c2cc(-c3ccccn3)nc3ccccc23)cc1	0	0	-10	62*	-2	3
CC12CCC(=O)C=C1CCC1C2C(O)CC2(C)C1CCC2(O)C(=O)CO (stereo unspecified)	0	-1	-1	50*	-4	4
Cc1cccn2c(=O)c3cc(C(=O)N4CCCC(C)C4)sc3nc12 (stereo unspecified)	0	3	-309	-1	2	0
SMILES	aDG glyco up	MsrA inh	UCH37 DUB inh	Vif imaging	bovine MsrA act	Glyco luc inh
COc1cccc(C=NNC(N)=S)c1OS(=O)(=O)c1ccccc1	nt	nt	4	nt	nt	nt
O=C(CCl)Nc1cn(-c2ccccc2)nc1-c1ccc(F)cc1	0	0	4	-4	-5	52*
CCCCC(CC)CN=C(N)NC(N)=NCCCCCCN=C(N)NC(N)=NCC(CC)CCCC (stereo unspecified)	0	nt	9	-8	9.7*	-23
Cc1ccc(NC(=O)CSc2nsc(SCC(=O)Nc3ccc(C)cc3C)c2C#N)c(C)c1	0	-1	nt	6	-4	30*
O=C(NN=Cc1ccc(OCC(=O)N2CCCCC2)cc1)c1ccccc1O	nt	nt	6	nt	nt	nt
O=C(NN=Cc1ccc([N+](=O)[O-])o1)C(=O)Nc1ccc(C(=O)O)cc1	nt	nt	12	nt	nt	nt
